Calls of active or inactive are those of the source. The rule behind the calls is not given here.
How the values were obtained:
[1] = tested on: Proto-oncogene tyrosine-protein kinase receptor Ret (Homo sapiens), P07949 [V804L]; experiment: Inhibition of RET isoform 9 V804L mutant (unknown origin) expressed in rat Rat1 assessed as reduction in RET phosphorylation at Y1062 residue at 1 to 100 nM measured after 2 hrs by Western blot analysis; type: cell-based
Summary of the method: (§1)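 Serum-starved RAT1 (RET point mutants) or NIH3T3 (RET rearrangements) cells expressing short RET-9 isoform, treated 2 h; 50 μg total lysate immunoblotted with anti-phospho-Y1062 and anti-phospho-Y905 RET antibodies, normalized to total RET; ECL detection. Compound from 50 mM DMSO stock diluted in growth medium.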

[2] = Toxicity in BALB/c nu/nu mouse assessed as change in alanine transaminase level at 10 mg/kg, po administered daily for 7 days; type: organism-based; conditions: in vivo, 168 h
Summary of the method: (§2)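 Mice dosed orally with 10 mg/kg/day for 7 days; standard blood markers of organ damage measured.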

Homo sapiens = organism: Homo sapiens; experiment: Effect on MAPK phosphorylation in RET deficient human PC9 cells at 1 to 100 nM measured after 2 hrs by western blot analysis
[3] = biological target: T1, SHC-transforming protein 1 (Homo sapiens) (UniProt P29353); experiment: Effect on SHC phosphorylation in RET deficient human 8505C cells at 1 to 100 nM measured after 2 hrs by western blot analysis; type: cell-based
T1 sequence (whole entry): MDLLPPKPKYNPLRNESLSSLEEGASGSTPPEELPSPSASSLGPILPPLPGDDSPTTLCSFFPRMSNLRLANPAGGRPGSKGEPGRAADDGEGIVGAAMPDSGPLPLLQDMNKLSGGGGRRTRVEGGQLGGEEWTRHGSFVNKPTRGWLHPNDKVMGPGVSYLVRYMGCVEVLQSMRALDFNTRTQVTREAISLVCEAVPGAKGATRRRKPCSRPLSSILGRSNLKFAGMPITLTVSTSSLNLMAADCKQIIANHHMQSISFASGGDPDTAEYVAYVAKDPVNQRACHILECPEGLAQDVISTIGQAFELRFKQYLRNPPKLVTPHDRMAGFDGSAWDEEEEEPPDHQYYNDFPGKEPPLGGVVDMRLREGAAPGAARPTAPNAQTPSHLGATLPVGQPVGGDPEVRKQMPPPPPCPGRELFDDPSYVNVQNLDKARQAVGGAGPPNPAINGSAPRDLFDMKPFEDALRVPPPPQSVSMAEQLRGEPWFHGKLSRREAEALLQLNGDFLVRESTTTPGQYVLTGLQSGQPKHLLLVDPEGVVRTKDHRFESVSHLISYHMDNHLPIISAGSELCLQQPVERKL

[4] = Drug metabolism in BALB/c nu/nu mouse assessed as formation of demethylated metabolite at 10 mg/kg, po measured after 1 to 4 hrs by LC-MS analysis; type: ADME, organism-based; conditions: in vivo
[5] = tested on: Proto-oncogene tyrosine-protein kinase receptor Ret (Homo sapiens), P07949 [C634R]; experiment: Inhibition of RET […] C634R mutant (unknown origin) expressed in mouse BAF3 cells assessed as reduction in RET phosphorylation at Y905 residue at 0.3 to 30 nM measured after 2 hrs by Western blot analysis; type: cell-based
Sequence of Proto-oncogene tyrosine-protein kinase receptor Ret (Homo sapiens), P07949 [C634R] (P07949 whole entry C634R, canonical isoform): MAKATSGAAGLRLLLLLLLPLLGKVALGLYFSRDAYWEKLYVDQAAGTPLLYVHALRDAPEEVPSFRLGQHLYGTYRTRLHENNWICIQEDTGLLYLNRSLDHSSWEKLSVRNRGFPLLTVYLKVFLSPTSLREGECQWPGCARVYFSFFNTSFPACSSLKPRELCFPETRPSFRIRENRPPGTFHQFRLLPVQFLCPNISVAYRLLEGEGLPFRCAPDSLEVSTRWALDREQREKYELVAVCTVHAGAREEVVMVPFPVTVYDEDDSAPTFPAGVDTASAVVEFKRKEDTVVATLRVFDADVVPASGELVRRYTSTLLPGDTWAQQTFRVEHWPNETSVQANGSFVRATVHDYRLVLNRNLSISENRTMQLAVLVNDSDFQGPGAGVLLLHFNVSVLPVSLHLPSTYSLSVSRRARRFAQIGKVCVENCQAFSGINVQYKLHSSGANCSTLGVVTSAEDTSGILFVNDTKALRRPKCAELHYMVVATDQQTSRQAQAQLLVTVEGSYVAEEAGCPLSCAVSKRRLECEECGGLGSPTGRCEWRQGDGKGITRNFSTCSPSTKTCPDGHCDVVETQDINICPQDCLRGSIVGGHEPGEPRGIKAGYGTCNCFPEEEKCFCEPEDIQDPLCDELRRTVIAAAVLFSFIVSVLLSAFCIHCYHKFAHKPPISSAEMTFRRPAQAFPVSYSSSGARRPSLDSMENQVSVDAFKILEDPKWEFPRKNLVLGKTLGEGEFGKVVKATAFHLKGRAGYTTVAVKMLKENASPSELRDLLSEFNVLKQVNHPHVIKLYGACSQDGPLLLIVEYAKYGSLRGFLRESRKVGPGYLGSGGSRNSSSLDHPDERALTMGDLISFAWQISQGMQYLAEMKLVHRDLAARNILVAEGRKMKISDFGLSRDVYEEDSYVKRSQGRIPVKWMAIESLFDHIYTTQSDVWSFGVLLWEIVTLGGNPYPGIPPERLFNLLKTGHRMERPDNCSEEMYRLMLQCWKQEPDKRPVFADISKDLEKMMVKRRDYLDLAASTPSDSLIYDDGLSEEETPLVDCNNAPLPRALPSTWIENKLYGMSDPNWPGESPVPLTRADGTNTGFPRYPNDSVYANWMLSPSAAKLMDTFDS
Summary of the method: (§3)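 Ba/F3 cells stably expressing long-isoform RET-51 mutants (electroporation), cultured in RPMI/10% FCS without IL-3; RET phosphorylation read by Western blot with anti-phospho-Y905 and anti-phospho-Y1062 antibodies, ECL detection.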

[6] = tested on: Proto-oncogene tyrosine-protein kinase receptor Ret (Homo sapiens), P07949 [M918T]; experiment: Inhibition of RET isoform 9 M918T mutant (unknown origin) expressed in rat Rat1 assessed as reduction in RET phosphorylation at Y1062 residue at 1 to 100 nM measured after 2 hrs by Western blot analysis; type: cell-based; summary of the method: as §1
Sequence of Proto-oncogene tyrosine-protein kinase receptor Ret (Homo sapiens), P07949 [M918T] (P07949 whole entry M918T, the tested form may be a part, canonical isoform): as the sequence (P07949 whole entry C634R, canonical isoform) above, with R634C, M918T counted along it

[7] = biological target: MAP kinase-interacting serine/threonine-protein kinase 2 (Homo sapiens) (UniProt Q9HBH9); experiment: Binding affinity to wild-type human partial length MKNK2 (G63 to S388 residues) expressed in mammalian expression system at 100 nM by Kinomescan method relative to control
Sequence of MAP kinase-interacting serine/threonine-protein kinase 2 (Homo sapiens) (Q9HBH9 whole entry, looked up, the tested form may be a part): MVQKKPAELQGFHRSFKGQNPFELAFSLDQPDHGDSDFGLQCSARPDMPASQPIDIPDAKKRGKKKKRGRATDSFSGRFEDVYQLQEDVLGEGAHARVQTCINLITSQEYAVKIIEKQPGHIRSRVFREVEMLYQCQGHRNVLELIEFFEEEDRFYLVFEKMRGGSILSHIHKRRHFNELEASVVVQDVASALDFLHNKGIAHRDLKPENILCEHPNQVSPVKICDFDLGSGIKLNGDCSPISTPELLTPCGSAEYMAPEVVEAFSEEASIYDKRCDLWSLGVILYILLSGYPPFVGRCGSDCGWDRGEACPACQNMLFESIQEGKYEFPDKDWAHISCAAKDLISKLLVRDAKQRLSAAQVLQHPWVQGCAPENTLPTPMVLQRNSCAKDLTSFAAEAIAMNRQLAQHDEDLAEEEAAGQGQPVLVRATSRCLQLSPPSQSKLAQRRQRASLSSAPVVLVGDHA

[8] = biological target: Tyrosine-protein kinase FRK (Homo sapiens) (UniProt P42685); experiment: Binding affinity to wild-type human partial length FRK (A215 to F503 residues) expressed in bacterial expression system at 100 nM by Kinomescan method relative to control
Sequence of Tyrosine-protein kinase FRK (Homo sapiens) (P42685 whole entry, the tested form may be a part, canonical isoform): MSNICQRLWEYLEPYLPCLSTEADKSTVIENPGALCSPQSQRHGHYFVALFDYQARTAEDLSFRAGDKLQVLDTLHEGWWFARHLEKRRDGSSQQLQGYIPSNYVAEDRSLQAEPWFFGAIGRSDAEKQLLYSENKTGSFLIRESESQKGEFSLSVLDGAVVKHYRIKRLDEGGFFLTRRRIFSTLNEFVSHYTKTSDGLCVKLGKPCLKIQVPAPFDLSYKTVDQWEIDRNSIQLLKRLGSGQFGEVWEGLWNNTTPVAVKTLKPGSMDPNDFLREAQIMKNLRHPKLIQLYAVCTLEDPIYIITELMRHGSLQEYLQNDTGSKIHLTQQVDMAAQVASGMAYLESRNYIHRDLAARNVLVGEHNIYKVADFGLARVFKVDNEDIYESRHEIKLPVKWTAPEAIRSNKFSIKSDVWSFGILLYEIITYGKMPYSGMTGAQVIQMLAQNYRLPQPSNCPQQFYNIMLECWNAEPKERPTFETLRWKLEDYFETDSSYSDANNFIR

[9] = tested on: Proto-oncogene tyrosine-protein kinase receptor Ret (Homo sapiens), P07949 [C634R]; experiment: Inhibition of RET isoform 9 C634R mutant (unknown origin) expressed in rat Rat1 assessed as reduction in RET phosphorylation at Y1062 residue at 3 nM measured after 2 hrs by Western blot analysis; type: cell-based
Summary of the method: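 RAT1 fibroblasts expressing RET-9 C634R, serum-starved, treated 2 h with 0.1–10.0 nM; 50 μg lysate blotted for RET pY905 and pY1062, normalized to total RET; ECL detection.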

BaF3 = experiment: Cytotoxicity against mouse BAF3 cells assessed as reduction in cell proliferation supplemented with fresh medium containing compound for every 2 to 3 days and measured daily; type: cell-based
Summary of the method: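 Ba/F3 cells (parental with IL-3 10 ng/mL; RET/C634R, RET/M918T, NCOA4-RET stable transfectants, RET-51 isoform) were seeded at 200000/well in 10% FCS. Drug or vehicle was added the day after plating, with medium changed every 2–3 days, and cells were counted daily. […] This was a single experiment in triplicate.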

[10] = Toxicity in BALB/c nu/nu mouse assessed as change in alkaline phosphatase level at 10 mg/kg, po administered daily for 7 days; type: organism-based; conditions: in vivo, 168 h; summary of the method: as §2
8505C = experiment: Effect on MAPK phosphorylation in RET deficient human 8505C cells at 1 to 100 nM measured after 2 hrs by western blot analysis; type: cell-based
[11] = tested on: Proto-oncogene tyrosine-protein kinase receptor Ret (Homo sapiens), P07949 [M918T]; experiment: Inhibition of RET […] M918T mutant (unknown origin) expressed in mouse BAF3 cells assessed as reduction in RET phosphorylation at Y1062 residue at 0.3 to 30 nM measured after 2 hrs by Western blot analysis; type: cell-based; summary of the method: as §3
[12] = Toxicity in BALB/c nu/nu mouse assessed as change in calcium level at 10 mg/kg, po administered daily for 7 days; type: organism-based; conditions: in vivo, 168 h
[13] = biological target: Macrophage colony-stimulating factor 1 receptor (Homo sapiens, UniProt P07333); experiment: Binding affinity to wild-type human partial length CSF1R (I564 to S939 residues) expressed in bacterial expression system at 100 nM by Kinomescan method relative to control
Sequence of Macrophage colony-stimulating factor 1 receptor (P07333 whole entry, the tested form may be a part, canonical isoform): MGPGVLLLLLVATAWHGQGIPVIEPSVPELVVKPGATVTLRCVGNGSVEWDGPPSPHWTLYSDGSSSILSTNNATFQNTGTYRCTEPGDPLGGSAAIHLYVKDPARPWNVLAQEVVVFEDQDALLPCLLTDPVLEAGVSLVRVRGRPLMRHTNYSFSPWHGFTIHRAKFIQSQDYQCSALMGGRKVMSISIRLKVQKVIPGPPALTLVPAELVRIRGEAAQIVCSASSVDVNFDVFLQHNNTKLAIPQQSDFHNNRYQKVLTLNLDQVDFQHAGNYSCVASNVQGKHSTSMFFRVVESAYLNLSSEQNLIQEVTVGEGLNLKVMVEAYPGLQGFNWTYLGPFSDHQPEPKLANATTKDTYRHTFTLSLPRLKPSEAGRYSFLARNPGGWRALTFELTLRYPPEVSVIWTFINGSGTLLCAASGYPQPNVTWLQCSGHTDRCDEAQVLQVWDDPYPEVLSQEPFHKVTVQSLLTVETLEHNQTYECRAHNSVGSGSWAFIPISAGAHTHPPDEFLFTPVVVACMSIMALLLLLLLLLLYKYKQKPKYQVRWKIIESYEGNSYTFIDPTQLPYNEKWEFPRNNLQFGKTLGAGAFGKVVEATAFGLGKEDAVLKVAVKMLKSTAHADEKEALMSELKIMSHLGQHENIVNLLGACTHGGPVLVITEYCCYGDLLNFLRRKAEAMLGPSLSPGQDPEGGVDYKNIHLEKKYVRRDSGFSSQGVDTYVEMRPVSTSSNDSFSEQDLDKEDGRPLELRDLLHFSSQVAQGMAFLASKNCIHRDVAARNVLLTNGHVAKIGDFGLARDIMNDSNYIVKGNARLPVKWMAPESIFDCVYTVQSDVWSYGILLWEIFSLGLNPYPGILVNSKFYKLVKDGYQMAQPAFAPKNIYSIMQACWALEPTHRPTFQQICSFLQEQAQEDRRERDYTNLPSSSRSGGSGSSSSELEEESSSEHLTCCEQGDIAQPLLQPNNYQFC

Mus musculus = experiment: In vivo inhibition of RET isoform 9 C634R mutant transfected in mouse NIH/3T3 cells implanted BALB/c nu/nu mouse assessed as reduction in RET phosphorylation at Y1062 residue in tumor at 1 mg/kg, po administered once daily via gavage for 3 days measured 3 hrs post-last dose by Western blot analysis; type: functional, organism-based
[14] = tested on: Proto-oncogene tyrosine-protein kinase receptor Ret (Homo sapiens), P07949 [V804L]; experiment: Inhibition of RET isoform 9 V804L mutant (unknown origin) expressed in rat Rat1 assessed as reduction in RET phosphorylation at Y905 residue at 1 to 100 nM measured after 2 hrs by Western blot analysis; type: cell-based; summary of the method: as §1
[15] = tested on: Proto-oncogene tyrosine-protein kinase receptor Ret (Homo sapiens), P07949 [C634W]; experiment: Inhibition of Ret isoform 9 C634W mutant in human TT cells assessed as reduction in SHC phosphorylation at 0.3 to 30 nM measured after 2 hrs by Western blot analysis; type: cell-based
Sequence of Proto-oncogene tyrosine-protein kinase receptor Ret (Homo sapiens), P07949 [C634W] (P07949 whole entry C634W, canonical isoform): as the sequence (P07949 whole entry C634R, canonical isoform) above, with R634W counted along it

Sequence of Proto-oncogene tyrosine-protein kinase receptor Ret (Homo sapiens), P07949 [V804L] (P07949 whole entry V804L, canonical isoform): as the sequence (P07949 whole entry C634R, canonical isoform) above, with R634C, V804L counted along it

inhibition [1]: Active | Activity (Homo sapiens): inactive | Activity [3]: inactive | Drug metabolism [4]: Metabolite_Notdetected | inhibition [5]: Active | inhibition [6]: Active | Activity [7]: > 90% | Activity [8]: > 90% | inhibition [9]: 100% | inhibition [11]: Active | Activity [13]: > 90% | inhibition [14]: Active | inhibition [15]: Active
SMILES: CC(C)(C)c1cc(NC(=O)Cc2ccc(-n3cnc4cc(-c5ccc(S(C)(=O)=O)cc5)ccc43)cc2)no1
Activity [2]: Non-Toxic | IC50 (BaF3): > 100 nM | Activity [10]: Non-Toxic | Activity (8505C): inactive | Activity [12]: Non-Toxic | inhibition (Mus musculus): Active
